# Experimental data taken from ChEMBL document CHEMBL1127665, “Synthesis and antibacterial activity of new quinolones containing a 7-[3-(1-amino-1-methylethyl)-1-pyrrolidinyl] moiety. Gram-positive agents with excellent oral activity and low side-effect potential” (J Med Chem, 1994).
# Tests used:
# V79 = assay: Clonogenic cytotoxicity against Hamster V-79 cells; format: cell-based; conditions: Cricetulus griseus
# Mus musculus [1] = assay: In vivo antibacterial activity against Streptococcus pyogenes after following oral administration; format: functional; conditions: read-out: PD50
# Procedure, shortened: (§1)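 Acute lethal systemic infection in female Charles River CD-1 mice. Compound given orally or subcutaneously. Potency expressed as median protective dose (PD50, mg/kg), the dose preventing death in 50% of animals.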
# Enterobacter cloacae = assay: Minimum inhibitory concentration against Enterobacter cloacae MA 2646; format: functional
# Staphylococcus aureus [2] = assay: Minimum inhibitory concentration against Staphylococcus aureus UC-76; format: functional
# Procedure, shortened: (§2)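 Tested by microtitration against a panel of 10 Gram-positive and Gram-negative organisms. MIC is reported in μg/mL.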
# Mus musculus [3] = assay: In vivo antibacterial activity against Escherichia coli after following subcutaneous administration; format: functional; conditions: sc, read-out: PD50; procedure, shortened: as §1
# Enterococcus faecalis = assay: Minimum inhibitory concentration against Streptococcus faecalis MGH-2; format: functional; procedure, shortened: as §2
# Mus musculus [4] = assay: In vivo antibacterial activity against Escherichia coli after following oral administration; format: functional; conditions: read-out: PD50; procedure, shortened: as §1
# Klebsiella pneumoniae = assay: Minimum inhibitory concentration against Klebsiella pneumoniae MGH-2; format: functional; procedure, shortened: as §2
# Providencia rettgeri = assay: Minimum inhibitory concentration against M1771 strain of Providencia rettgeri; format: functional; procedure, shortened: as §2
# Staphylococcus aureus [5] = assay: Minimum inhibitory concentration against Staphylococcus aureus H 228; format: functional; procedure, shortened: as §2
# Escherichia coli = assay: Minimum inhibitory concentration against Escherichia coli Vogel; format: functional; procedure, shortened: as §2
# Pseudomonas aeruginosa = assay: Minimum inhibitory concentration against U1-18 cell line from Pseudomonas aeruginosa; format: functional; procedure, shortened: as §2
# Streptococcus pyogenes = assay: Minimum inhibitory concentration against Streptococcus pyogenes C203; format: functional; procedure, shortened: as §2
# [6] = The no effect dose (NED) for phototoxicity in mouse; format: organism-based; conditions: in vivo, read-out: NED
# Procedure, shortened: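 Female CD-1 mice were depilated and dosed orally, with five animals per dose plus controls. After each dose the mice were exposed to UVA for 3 h. This was repeated daily for 4 days. Any redness or erythema relative to control was scored positive. The value is the highest dose producing no effect, in mg/kg.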
# Streptococcus pneumoniae = assay: Minimum inhibitory concentration tested against Streptococcus pneumoniae SV-1; format: functional; procedure, shortened: as §2
# Mus musculus [7] = assay: In vivo antibacterial activity against Streptococcus pyogenes after following subcutaneous administration; format: functional; conditions: sc, read-out: PD50; procedure, shortened: as §1
SMILES,IC50 (V79),ED50 (Mus musculus [1]),MIC (Enterobacter cloacae),MIC (Staphylococcus aureus [2]),ED50 (Mus musculus [3]),MIC (Enterococcus faecalis),ED50 (Mus musculus [4]),MIC (Klebsiella pneumoniae),MIC (Providencia rettgeri),MIC (Staphylococcus aureus [5]),MIC (Escherichia coli),MIC (Pseudomonas aeruginosa),MIC (Streptococcus pyogenes),NOAEL [6],MIC (Streptococcus pneumoniae),ED50 (Mus musculus [7])
C[C@@H](N)C1CCN(c2nc3c(cc2F)c(=O)c(C(=O)O)cn3C2CC2)C1 (stereo partly specified),33 µg/mL,3 mg/kg,0.05 µg/mL,0.003 µg/mL,0.4 mg/kg,0.013 µg/mL,2 mg/kg,0.05 µg/mL,0.1 µg/mL,0.025 µg/mL,0.025 µg/mL,0.4 µg/mL,0.013 µg/mL,30 mg/kg,0.003 µg/mL,1 mg/kg
NC1CCN(c2c(F)cc3c(=O)c(C(=O)O)cn(C4CC4)c3c2F)C1 (stereo unspecified),,8 mg/kg,0.025 µg/mL,0.025 µg/mL,0.2 mg/kg,0.05 µg/mL,1 mg/kg,0.025 µg/mL,0.05 µg/mL,0.05 µg/mL,0.013 µg/mL,0.1 µg/mL,0.05 µg/mL,3 mg/kg,0.05 µg/mL,2 mg/kg
CC(C)(N)[C@@H]1CCN(c2nc3c(cc2F)c(=O)c(C(=O)O)cn3-c2ccc(F)cc2F)C1.Cl,,,0.2 µg/mL,0.025 µg/mL,,0.1 µg/mL,,0.4 µg/mL,0.8 µg/mL,0.05 µg/mL,0.2 µg/mL,3.1 µg/mL,0.05 µg/mL,,0.05 µg/mL,
CC(C)(N)[C@H]1CCN(c2cc3c(cc2F)c(=O)c(C(=O)O)cn3C2CC2)C1.Cl,,> 100 mg/kg,0.4 µg/mL,0.1 µg/mL,,0.4 µg/mL,,0.8 µg/mL,1.6 µg/mL,0.4 µg/mL,0.4 µg/mL,3.1 µg/mL,0.2 µg/mL,,0.2 µg/mL,13 mg/kg
CC(C)(N)[C@@H]1CCN(c2nc3c(cc2F)c(=O)c(C(=O)O)cn3C2CC2)C1.Cl,130 µg/mL,4 mg/kg,0.1 µg/mL,0.003 µg/mL,1 mg/kg,0.05 µg/mL,5 mg/kg,0.2 µg/mL,0.4 µg/mL,0.1 µg/mL,0.05 µg/mL,1.6 µg/mL,0.013 µg/mL,73 mg/kg,0.006 µg/mL,1 mg/kg
CC(C)(N)[C@@H]1CCN(c2c(F)cc3c(=O)c(C(=O)O)cn(C4CC4)c3c2Cl)C1.Cl,< 8 µg/mL,2 mg/kg,0.05 µg/mL,0.003 µg/mL,1 mg/kg,0.013 µg/mL,8 mg/kg,0.1 µg/mL,0.2 µg/mL,0.006 µg/mL,0.05 µg/mL,0.8 µg/mL,0.003 µg/mL,,0.003 µg/mL,0.1 mg/kg
CC(C)(N)[C@@H]1CCN(c2cc3c(cc2F)c(=O)c(C(=O)O)cn3C2CC2)C1.Cl,190 µg/mL,20 mg/kg,0.05 µg/mL,0.006 µg/mL,2 mg/kg,0.025 µg/mL,18 mg/kg,0.1 µg/mL,0.2 µg/mL,0.05 µg/mL,0.05 µg/mL,0.8 µg/mL,0.003 µg/mL,,0.003 µg/mL,1 mg/kg
C[C@H](N)C1CCN(c2nc3c(cc2F)c(=O)c(C(=O)O)cn3C2CC2)C1 (stereo partly specified),100 µg/mL,14 mg/kg,0.05 µg/mL,0.006 µg/mL,1 mg/kg,0.05 µg/mL,6 mg/kg,0.1 µg/mL,0.4 µg/mL,0.05 µg/mL,0.05 µg/mL,0.8 µg/mL,0.013 µg/mL,67 mg/kg,0.006 µg/mL,2 mg/kg
O=C(O)c1cn(C2CC2)c2cc(N3CCNCC3)c(F)cc2c1=O [CIPROFLOXACIN],,180 mg/kg,,0.2 µg/mL,0.3 mg/kg,0.8 µg/mL,1 mg/kg,0.05 µg/mL,0.1 µg/mL,3.1 µg/mL,,0.4 µg/mL,0.8 µg/mL,> 100 mg/kg,1.6 µg/mL,19 mg/kg
COc1c(N2CC[C@H](C(C)(C)N)C2)c(F)cc2c(=O)c(C(=O)O)cn(C3CC3)c12.Cl,> 500 µg/mL,29 mg/kg,0.2 µg/mL,0.013 µg/mL,,0.05 µg/mL,,0.4 µg/mL,0.8 µg/mL,0.05 µg/mL,0.2 µg/mL,3.1 µg/mL,0.025 µg/mL,,0.025 µg/mL,3 mg/kg
